The target in assay [1] is T1, Beta-2 adrenergic receptor (Homo sapiens, UniProt P07550). Nature of the assay: Binding affinity to N-terminal FLAG-tagged C-terminal His-10-tagged human beta2 adrenoceptor expressed in insect Sf9 cells by surface plasmon resonance analysis in presence of maltose neopentyl glycol. Put shortly:
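Same NTA chip capture of His-10-tagged purified receptor as the primary SPR screen, but the binding run was done in MNG detergent. KD by SPR.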
(Surface plasmon resonance follows binding to a sensor surface in real time, without labels.)
Target sequence in this assay (P07550 whole entry): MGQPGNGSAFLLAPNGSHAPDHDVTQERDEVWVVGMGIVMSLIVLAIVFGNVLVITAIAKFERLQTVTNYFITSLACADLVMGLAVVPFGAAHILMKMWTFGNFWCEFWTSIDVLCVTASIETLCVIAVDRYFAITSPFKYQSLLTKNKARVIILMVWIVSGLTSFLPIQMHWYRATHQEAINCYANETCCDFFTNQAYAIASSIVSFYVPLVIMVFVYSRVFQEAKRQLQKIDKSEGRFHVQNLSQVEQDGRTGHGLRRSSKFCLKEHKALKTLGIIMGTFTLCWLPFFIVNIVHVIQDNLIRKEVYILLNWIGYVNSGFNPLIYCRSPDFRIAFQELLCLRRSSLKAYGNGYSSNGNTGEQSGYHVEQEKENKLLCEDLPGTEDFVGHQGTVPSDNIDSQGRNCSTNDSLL

For assay [2], the target named is T1, Beta-2 adrenergic receptor. Kind of assay: Displacement of [125I]-Cyanopindolol from human beta2 adrenoceptor expressed in HEK293 cells after 90 mins by gamma counting analysis. The assay is classed as cell-based. (In general: Displacement assays read how much labelled ligand stays bound in the presence of the test substance.)
Target sequence in this assay (P07550 whole entry, looked up): as the sequence (P07550 whole entry) above
For assay [3], the target named is Vasopressin V2 receptor (Homo sapiens) (UniProt P30518). Kind of assay: Antagonist activity at AVPR2 (unknown origin) assessed as inhibition of [Arg8]-Vasopressin induced cAMP production at 10 to 100 uM. The format is functional. On the technique in general: cAMP levels reflect the balance of adenylyl cyclase and phosphodiesterase activity.
Vasopressin V2 receptor (Homo sapiens), sequence (P30518 whole entry): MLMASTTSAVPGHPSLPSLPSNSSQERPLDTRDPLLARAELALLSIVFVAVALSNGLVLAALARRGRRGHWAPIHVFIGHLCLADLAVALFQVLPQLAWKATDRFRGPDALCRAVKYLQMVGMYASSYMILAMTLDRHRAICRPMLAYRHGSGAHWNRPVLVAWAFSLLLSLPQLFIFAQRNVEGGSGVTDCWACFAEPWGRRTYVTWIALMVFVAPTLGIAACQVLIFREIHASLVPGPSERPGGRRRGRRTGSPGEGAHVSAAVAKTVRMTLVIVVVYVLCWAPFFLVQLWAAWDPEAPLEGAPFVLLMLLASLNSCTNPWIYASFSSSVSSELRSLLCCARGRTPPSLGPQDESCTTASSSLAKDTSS
For assay [4], the target named is T1, Beta-2 adrenergic receptor. Kind of assay: Agonist activity at human beta2 adrenoceptor containing C-terminus of V2 vasopressin receptor expressed in HEK293 cells assessed as stimulation of beta arrestin recruitment after 15 to 18 hrs by luciferase reporter gene assay. The assay is classed as functional, cell-based.
Target sequence in this assay (P07550 whole entry, looked up): as the sequence (P07550 whole entry) above
For assay [5], the target named is Vasopressin V2 receptor (Homo sapiens) (UniProt P30518). Kind of assay: Agonist activity at AVPR2 (unknown origin) assessed as stimulation of cAMP production. The format is functional.
The target in assay [6] is T1, Beta-2 adrenergic receptor. Kind of assay: Binding affinity to N-terminal FLAG-tagged C-terminal His-10-tagged human beta2 adrenoceptor expressed in insect Sf9 cells by surface plasmon resonance analysis in presence of dodecyl maltoside.
Target sequence in this assay (P07550 whole entry, looked up): as the sequence (P07550 whole entry) above
Assay [7] deals with T1, Beta-2 adrenergic receptor. Kind of assay: Agonist activity at human beta2 adrenoceptor expressed in HEK293 cells assessed as stimulation of cAMP production after 5 mins by luciferase reporter gene assay. The assay is classed as functional, cell-based.
Target sequence in this assay (P07550 whole entry, looked up): as the sequence (P07550 whole entry) above
The target in assay [8] is T1, Beta-2 adrenergic receptor. Kind of assay: Antagonist activity at human beta2 adrenoceptor expressed in HEK293 cells assessed as inhibition of isoproterenol-induced cAMP production at 100 uM after 5 mins by luciferase reporter gene assay. The format is functional, cell-based.
Target sequence in this assay (P07550 whole entry, looked up): as the sequence (P07550 whole entry) above
For assay [9], the target named is Vasopressin V2 receptor (Homo sapiens) (UniProt P30518). Nature of the assay: Agonist activity at AVPR2 (unknown origin) assessed as stimulation of beta arrestin recruitment. The assay is classed as functional.
The target in assay [10] is T1, Beta-2 adrenergic receptor. Kind of assay: Antagonist activity at human beta2 adrenoceptor containing C-terminus of V2 vasopressin receptor expressed in HEK293 cells assessed as inhibition of isoproterenol-induced beta arrestin recruitment at 100 uM after 15 to 18 hrs by luciferase reporter gene assay. The assay is classed as functional, cell-based.
Target sequence in this assay (P07550 whole entry, looked up): as the sequence (P07550 whole entry) above
In assay [11] the target is Vasopressin V2 receptor (Homo sapiens) (UniProt P30518). Nature of the assay: Antagonist activity at AVPR2 (unknown origin) assessed as inhibition of [Arg8]-Vasopressin induced beta arrestin recruitment at 10 uM. The assay is classed as functional.
Assay [12] deals with T1, Beta-2 adrenergic receptor. Nature of the assay: Binding affinity to N-terminal FLAG-tagged C-terminal His-10-tagged human beta2 adrenoceptor expressed in insect Sf9 cells by surface plasmon resonance analysis.
Target sequence in this assay (P07550 whole entry): as above
Assay [13] deals with Beta-1 adrenergic receptor (Homo sapiens) (UniProt P08588). Kind of assay: Displacement of [125I]-Cyanopindolol from human beta1 adrenoceptor expressed in HEK293 cells after 90 mins by gamma counting analysis. The assay is classed as cell-based.
Beta-1 adrenergic receptor (Homo sapiens), sequence (P08588 whole entry, looked up): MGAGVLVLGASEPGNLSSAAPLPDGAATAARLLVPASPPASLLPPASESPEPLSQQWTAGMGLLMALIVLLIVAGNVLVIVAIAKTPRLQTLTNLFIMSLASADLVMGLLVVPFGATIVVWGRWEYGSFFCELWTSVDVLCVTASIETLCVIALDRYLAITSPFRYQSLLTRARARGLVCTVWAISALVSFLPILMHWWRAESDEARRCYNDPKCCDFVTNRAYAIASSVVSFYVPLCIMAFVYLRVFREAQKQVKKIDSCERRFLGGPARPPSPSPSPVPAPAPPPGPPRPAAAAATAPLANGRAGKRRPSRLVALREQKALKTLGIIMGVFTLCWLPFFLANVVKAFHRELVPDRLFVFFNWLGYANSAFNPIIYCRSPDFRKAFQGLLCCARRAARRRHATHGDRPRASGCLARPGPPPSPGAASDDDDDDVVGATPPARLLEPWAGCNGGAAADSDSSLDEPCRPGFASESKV
Assay [14] deals with T1, Beta-2 adrenergic receptor. The conditions noted are these: Sf9.
The target in assay [15] is T1, Beta-2 adrenergic receptor. Kind of assay: Antagonist activity at human beta2 adrenoceptor containing C-terminus of V2 vasopressin receptor expressed in HEK293 cells assessed as inhibition of isoproterenol-induced beta arrestin recruitment at 10 uM after 15 to 18 hrs by luciferase reporter gene assay. The format is functional, cell-based.
Assay [16] addresses T1, Beta-2 adrenergic receptor. Nature of the assay: Antagonist activity at human beta2 adrenoceptor expressed in HEK293 cells assessed as inhibition of isoproterenol-induced cAMP production at 10 uM after 5 mins by luciferase reporter gene assay. The format is functional, cell-based.

We go through 11 compounds from ChEMBL document CHEMBL2440021, “Discovery of β2 Adrenergic Receptor Ligands Using Biosensor Fragment Screening of Tagged Wild-Type Receptor” (ACS Med Chem Lett, 2013).

Active and inactive are the calls of the source. The rule behind the calls is not given here.

With `c1ccc2c(N3CCNCC3)ccnc2c1`, in assay [1] (read-out: Kd), the Kd came to 348 nM.

In the case of `Clc1cncc(Cl)c1N1CCNCC1`, the Kic in assay [2] turned out to be 15 µM; in [13], 12.9 µM. In addition, the inhibition result in assay [3] and in [11] was “inactive” in each case. Moreover, the outcome in assay [4], in assay [5], in assay [7] and in [9] was inactive. Further, in assay [6], the result was Active. Besides, the inhibition entry in assay [8] and in assay [10] was “Active” each time. The compound also yielded a Kd in assay [12] of 3500 nM.

Regarding `Cc1cc(N2CCNCC2)c2ccccc2n1`, the inhibition entry in assay [3] and in [11] was “inactive” each time. For the same compound, the outcome in assay [5] and in [9] was inactive. For the same compound, the Kd in [1] (read-out: Kd) was determined as 72.5 nM; in [12], 93.4 nM.

`FC(F)(F)c1ccc2c(N3CCNCC3)ccnc2c1`: the Kd in assay [1] (read-out: Kd) stood at 8000 nM.

Take `Clc1ccc2c(N3CCNCC3)ccnc2c1`: in assay [14], the Ka stood at 6.62 ×10⁵ /M/s. The Kic turned out to be 0.191 µM in [2] and 0.152 µM in [13]. Further, the inhibition result in assay [3] and in assay [11] was “inactive” in each case. Besides, the outcome in assay [4], in [5], in assay [7] and in assay [9] was inactive. Also, the outcome in assay [6] was Active. Also, the dissociation constant (Kd) in [1] (read-out: Kd) worked out at 76.5 nM; in assay [12] it was 82.5 nM. Also, the inhibition entry in [15] and in assay [16] was “Active” in each case.

As for `Cc1ccc2nc(C(F)(F)F)cc(N3CCOCC3)c2c1`, in assay [1] (sf9), the Kd entry is given as “Not Active”.

Regarding `Cc1ccc2nc(C(F)(F)F)cc(N3CCN(C)CC3)c2c1`, the dissociation constant Kd in [1] (read-out: Kd) was 1800 nM.

As for `Cc1ccc2nc(C(F)(F)F)cc(N3CCC(F)(F)CC3)c2c1`, in [1] (read-out: Kd), the Kd came out at 67100 nM.

For `c1ccc2c(C3CCNCC3)c[nH]c2c1`, the Kic in [2] worked out at 14.1 µM; in [13] it was 9.9 µM. Further, the inhibition result in assay [3] and in assay [11] was “inactive” in each case. Further, the result in [4], in assay [5], in [7] and in assay [9] was inactive. The result in assay [6] was Active. In addition, the inhibition entry in [8] and in assay [10] was “Active” in each case. Moreover, binding in assay [12] was put at a Kd of 22200 nM.

Take `c1cc(N2CCNCC2)ccn1`: the equilibrium dissociation constant (Kd) in assay [1] (read-out: Kd) is 142000 nM.

Consider `FC(F)(F)c1cc(N2CCNCC2)c2ccccc2n1`, for which, in [1] (read-out: Kd), the Kd came to 84.2 nM.

What is called Kd is the free concentration of one partner at which half of the binding sites on the other are occupied at equilibrium, for simple one-to-one binding.
